In the library only some 3.5% were active in any assay of this set; here they are far more common.
esBAF inh: blocks esBAF chromatin remodeling in mouse ES cells; Bmi1-luciferase knock-in reporter, 24 h; 100% = twice the neutral-well signal; reporter increase, % at 12.5 µM; 350,000 tested, 2% active; in the data active = activation above about 40%; inconclusive = no clear call, values can overlap the other calls;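 also: 0% = median of the plate's neutral control wells and 100% = double that signal; a rise in the Bmi1 reporter signal indicates esBAF inhibition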
HIV Env fusion: blocks HIV Env-driven cell-cell fusion; HeLa-JRFL Env/CEM21 cell fusion, luciferase; inhibition, % at 12.3 µM; 360,000 tested, 1.1% active; AID 651610;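 active = mean replicate inhibition score of at least 50 and every replicate individually at or above 50; inconclusive = only one of the two criteria met; inactive = mean below 50 and not all replicates reaching 50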;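 also: 0% = plate neutral controls and 100% = maraviroc near 300 nM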
Wnt act: Wnt/beta-catenin pathway activation; Wnt/beta-catenin reporter cell assay, activator, plate reader; activation, % at 9.35 µM; 300,000 tested, 1.2% active; in the data active = activation above about 30%, passing the limit was not always enough; inconclusive = no clear call, values can overlap the other calls;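 also: 0% = neutral control wells and 100% = positive control wells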
MITF act: increases MITF-driven TRPM1 promoter luciferase signal; SK-MEL-5 TRPM1-promoter luciferase, 24 h; % of positive control, neutral wells = 0; activation, % at 12.5 µM; 300,000 tested, 0.75% active;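 active = mean activation of at least 80% with every replicate also reaching 80%; inconclusive = mean reaches 80% but some replicate falls short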;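 also: 0% = neutral control wells and 100% = parthenolide positive control wells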
ERAP1 HTS inh: ERAP1 (human) enzyme inhibition; AID 652197; Q9NZ08; inhibition, % at 10.7 µM; 340,000 tested, 0.15% active; recombinant ERAP1, Leu-AMC fluorescence, 60 min;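 active = mean replicate inhibition of at least 30%, or all replicates individually reaching that 30% level; inactive = mean below 30% and not every replicate reaching it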;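 also: 0% = neutral control wells and 100% = L-leucinethiol positive control wells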
Target sequence (Q9NZ08 whole entry, looked up): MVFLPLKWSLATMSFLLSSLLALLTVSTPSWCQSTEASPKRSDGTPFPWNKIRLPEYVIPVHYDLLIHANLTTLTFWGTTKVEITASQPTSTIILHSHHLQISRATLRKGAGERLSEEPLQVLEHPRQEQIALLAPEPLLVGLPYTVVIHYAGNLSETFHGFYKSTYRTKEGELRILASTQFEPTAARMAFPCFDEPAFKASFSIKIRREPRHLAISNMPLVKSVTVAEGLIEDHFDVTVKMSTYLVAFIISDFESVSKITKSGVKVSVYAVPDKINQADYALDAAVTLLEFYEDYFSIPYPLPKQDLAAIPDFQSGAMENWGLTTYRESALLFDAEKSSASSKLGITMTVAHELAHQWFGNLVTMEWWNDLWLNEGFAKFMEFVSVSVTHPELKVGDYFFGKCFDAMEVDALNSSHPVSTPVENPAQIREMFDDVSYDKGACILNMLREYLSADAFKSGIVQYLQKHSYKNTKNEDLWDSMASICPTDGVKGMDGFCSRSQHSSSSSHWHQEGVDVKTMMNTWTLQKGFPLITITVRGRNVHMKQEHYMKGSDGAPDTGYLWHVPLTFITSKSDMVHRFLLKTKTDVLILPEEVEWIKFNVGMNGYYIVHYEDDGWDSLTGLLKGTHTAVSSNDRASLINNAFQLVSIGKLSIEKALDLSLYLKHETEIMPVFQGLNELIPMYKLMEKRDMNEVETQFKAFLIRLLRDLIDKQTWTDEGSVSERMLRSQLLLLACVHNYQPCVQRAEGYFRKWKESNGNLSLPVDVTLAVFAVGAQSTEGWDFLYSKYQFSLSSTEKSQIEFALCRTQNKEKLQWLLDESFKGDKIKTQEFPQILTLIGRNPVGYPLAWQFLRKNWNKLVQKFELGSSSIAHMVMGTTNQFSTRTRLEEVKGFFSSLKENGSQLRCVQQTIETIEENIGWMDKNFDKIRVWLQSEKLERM
Cneo AK release: Cryptococcus neoformans lysis via adenylate kinase release; C. neoformans lysis, adenylate kinase release luminescence, 4 h; normalised: neutral wells 0, clomiphene wells 100; AID 651654; lysis activity, % at 15 µM; 360,000 tested, 0.2% active;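 active = mean lysis activity across replicates of at least 80%, whatever share of replicates individually reach that level; inactive = mean lysis activity below 80%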
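Material – Cryptococcus neoformans yeast cells · Quantity – 5 × 10^6 yeast cells/mL · Buffer or medium – YPD medium · Compound – single dose · Timing – 4 h static compound exposure, 37 °C, read 1 h post-reagent · Signal – adenylate kinase release luminescence · Read-out basis – lysis from increased AK signal · Benchmarks – Clomiphene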
An asterisk follows results filed as active; ? = inconclusive; · = no result given; [ ] = dose if it differs, or a comment.

SMILES	esBAF inh	HIV Env fusion	Wnt act	MITF act	ERAP1 HTS inh	Cneo AK release
COc1ccc(OCc2cc(C(=O)N3C[C@H]4CC[C@H]3C4)no2)c(Cl)c1	61*	-28	14	84*	7	0
N/C(=N\OC(=O)c1ccc(Cl)cc1)c1cccnc1	68*	·	·	46	·	-3
Cc1ccc(CN2CC(=O)N3[C@H]4c5ccccc5OC[C@@H]4[C@H](c4ccccc4)[C@]3(C)C2=O)cc1	-7	?	-7	8	1	0
Cc1ccc(-c2nnn(CC(=O)N(CC3CCCO3)C(C(=O)NC3CCCCC3)c3ccc(F)cc3)n2)o1 (centres undefined)	·	116*	·	-9	·	1
CC(C)C1CC(=O)NC(SCC(=O)Nc2ccc(Br)cc2)=C1C#N (centres undefined)	99*	·	-3	7	·	3
CCCNC(=O)[C@H]1[C@H](CO)[C@H]2Cn3c(ccc(C4=CCCC4)c3=O)[C@@H]1N2CCC(F)(F)F	2	·	·	·	-1	4
CCn1c(CCc2ccccc2)nc2ccccc21	42*	-6	7	·	1	-2
C[C@@H]1CN([C@H](C)CO)C(=O)c2cc(NS(C)(=O)=O)ccc2O[C@@H](C)CCCCO[C@@H]1CN(C)C(=O)NC1CCCCC1	·	·	·	·	2	·
COc1ccc(NC(=O)c2cccc3c(-c4cccnc4)coc23)cc1	5	16	-3	·	3	-2
CCOC(=O)C1CCN(C(=O)c2oc3ccc(S(=O)(=O)N4CC(C)CC(C)C4)cc3c2C)CC1 (centres undefined)	2	-8	-4	-14	·	2
O=c1c(-c2ccc(F)cc2)coc2c3c(ccc12)OCCO3	52*	-130	5	133*	·	-2
Cc1ccc(NC(=O)CCCNC(=O)c2ccc(Cl)cc2)nc1	52*	·	7	44	-4	1
CCOc1ccc(C2C(C(=O)c3ccco3)=C(O)C(=O)N2Cc2cccnc2)cc1 (centres undefined)	5	-9	35*	·	·	·
c1ccc(Cn2ccnc2-c2ccco2)cc1	56*	-63	28	52	·	-1
CCCc1cc(C(N)=O)c(NC(=O)c2ccco2)s1	26	-42	41*	·	·	-3
O=C(Nc1ccc(OC(F)F)cc1)Nc1cccc(C(F)(F)F)c1	-4	75*	·	-18	·	-4
Cc1cccc(/C=N/NC(=O)c2ccc(Br)cc2)c1	59*	-24	·	62	·	-1
O=C(Nc1ccccc1C(=O)NC(Cc1ccccc1)C(=O)O)c1ccccc1 (centres undefined)	-3	-7	-1	1	-1	0
O=C(C1CCCC1)N1CC[C@@H]2[C@H]1c1cc(-c3cccc(F)c3)ccc1N[C@@H]2CO	·	·	·	·	-2	·
O=C(C[C@@H]1C[C@@H]2c3cc(NS(=O)(=O)c4ccccc4)ccc3O[C@@H]2[C@@H](CO)O1)NC1CCCC1	5	·	·	·	0	22
COc1ccc(-c2ccc([C@H]3[C@@H](CO)N4C(=O)CN(C(=O)c5ccccc5)C[C@@H]34)cc2)cc1	·	·	·	·	1	·
CC[C@@]12C(=O)N(c3cccc(Br)c3)C(=O)N1[C@H](c1ccc(OC)cc1)[C@@H]1C(=O)N(C(C)(C)C)C(=O)[C@@H]12	3	96*	-1	3	2	2
CN1C(=O)c2cc(NC(=O)Nc3ccccc3F)ccc2OC[C@H]2O[C@H](CC(=O)O)CC[C@@H]21	6	5[16.7 µM]	·	·	·	-1
O=C1/C(=C/c2cccs2)SC(=S)N1c1ccccc1	36	8	4	27	·	0
CCCOC1CCCN(C(=O)c2cc(COc3ccc(F)c(F)c3)on2)C1 (centres undefined)	47*	-52	21	90*	-2	-1
SMILES	esBAF inh	HIV Env fusion	Wnt act	MITF act	ERAP1 HTS inh	Cneo AK release
Cc1ccc(-c2noc(CCCC(=O)Nc3cccnc3)n2)cc1	-56	64*	1	·	·	·
COc1cccc(-c2ccc([C@@H]3[C@@H](C#N)N(C(=O)c4ccccn4)[C@@H]3CO)cc2)c1	-8	2[16.7 µM]	·	·	-2	3
C[C@@H]1CN([C@H](C)CO)S(=O)(=O)c2ccc(C3=CCCCC3)cc2O[C@H]1CN(C)C	·	11[16.7 µM]	·	·	·	·
COc1ccccc1CC(NC(C)=O)C(=O)N1CCN(C(=O)c2cccs2)CC1 (centres undefined)	-1	·	·	·	·	1
O=Cc1c(-c2ccc(Cl)cc2)oc2ccc(O)cc12	?	-49	84*	·	10	-2
O=C(C[C@H]1C[C@@H]2c3cc(NC(=O)C4CCOCC4)ccc3O[C@@H]2[C@@H](CO)O1)NCc1ccc(Oc2ccccc2)cc1	1	-15[16.7 µM]	·	·	-8	-4
CNC[C@@H]1Oc2c(NC(=O)Nc3ccc4c(c3)OCO4)cccc2C(=O)N([C@H](C)CO)C[C@H]1C	-18	-4[16.7 µM]	·	·	0	-11
O=C(NCc1ccco1)/C(=C/c1ccc(C(F)(F)F)cc1)c1nc2ccccc2[nH]1	·	-53	34*	14	·	·
C[C@@H]1CN([C@@H](C)CO)C(=O)c2cc(NC(=O)c3ccncc3)ccc2O[C@@H](C)CCCCO[C@H]1CN(C)S(C)(=O)=O	-6	5[16.7 µM]	·	·	·	-2
Cc1ccc2[nH]c(C(=O)Nc3ccc(F)cc3)cc2c1	62*	-14	10	70	3	-8
CN(CCCN1CCOCC1)C(=O)c1cc(COc2ccc(F)cc2F)on1	1	4	-4	6	-3	2
Cc1ccc(S(=O)(=O)N[C@@H]2CC[C@H](CCNC(=O)c3ccccc3F)O[C@H]2CO)cc1	-2	66*[16.7 µM]	·	·	-2	22
O=C(/C=C/c1ccccc1Cl)Nc1ccncc1	·	·	·	56	·	-4
CCOC(=O)c1cccc(NC(=O)c2cc3ccccc3o2)c1	46*	-65	7	·	1	-6
C[C@H](CO)N1C[C@H](C)[C@H](CN(C)C(=O)Nc2cccc3ccccc23)Oc2ncc(-c3ccc(F)cc3)cc2C1=O	15	39*[16.7 µM]	·	·	-2	13
CN(C)S(=O)(=O)Oc1cccc(C(=O)Nc2ccccc2Cl)c1	72*	-129	14	·	·	-2
O=[N+]([O-])c1ccc(-c2cn(-c3ccc(Cl)cc3)cn2)cc1	·	-114	5	·	2	·
C[C@@H]1CN([C@@H](C)CO)C(=O)c2cccc(NC(=O)Nc3ccccc3)c2O[C@H]1CN(C)Cc1ccc(Cl)c(Cl)c1	1	26[16.7 µM]	·	·	3	0
COc1ccc2nc(Nc3nc(CSc4ccc(C)cc4)cc(=O)[nH]3)nc(C)c2c1	29*	-1	-2	17	0	-3
Cc1ccc(S(=O)(=O)NCc2ccccc2)cc1C(=O)N1CCN(S(=O)(=O)c2ccccc2)CC1	1	-2	-2	0	-4	2
CC1CCC(=O)N(CCSc2ccccc2)CC1 (centres undefined)	-14	-30	33*	87*	0	-2
O=C(Nc1ccccc1)N[C@@H]1CC[C@@H](CCn2cc(-c3ccccc3F)nn2)O[C@H]1CO	·	·	·	·	-1	·
O=C(CSc1nnc(-c2n[nH]c3ccccc23)n1-c1ccccc1)Nc1cccc(Cl)c1	-7	70*	2	3	·	·
